From ChEMBL document CHEMBL4118021, “Studies of TAK1-centered polypharmacology with novel covalent TAK1 inhibitors” (Bioorg Med Chem, 2017)
Active and inactive are the calls of the source. The calls are words filed in the database; no cut-off is given here.

Assays:
[1] = molecular target: V-type proton ATPase subunit B, brain isoform (Homo sapiens) (UniProt P21281); test: Binding affinity to ATP6V1B2 in human NCI-H23 cells at 1 uM by mass spectrometry based pull down assay; format: cell-based
[2] = molecular target: Aldehyde dehydrogenase family 3 member A2 (Homo sapiens) (UniProt P51648); test: Binding affinity to ALDH3A2 in human NCI-H358 cells at 1 uM by mass spectrometry based pull down assay; format: cell-based
[3] = molecular target: T-complex protein 1 subunit epsilon (Homo sapiens) (UniProt P48643); test: Binding affinity to CCT5 in human NCI-H23 cells at 1 uM by mass spectrometry based pull down assay; format: cell-based
[4] = molecular target: T1, 80S Ribosome (Homo sapiens) (UniProt P08865+P42677+P62753+P15880+P23396+P61247+P62701+P22090+P46782+P62081+P62241+P46781+P46783+P62280+P25398+P62277+P62263+P62841+P62244+P62249+P08708+P62269+P39019+P60866+P63220+P62266+P62847+P62851+P62854+P62979+P62857+P62273+P62861+P39023+P36578+P46777+Q02878+P18124+P62424+P62917+P32969+P27635+P62906+P62913+P30050+P26373+P40429+P50914+P61313+P18621+Q07020+Q02543+P84098+P46778+P35268+P62829+P62750+P83731+P61254+P61353+P46776+P46779+P47914+P62888+P62899+P62910+P49207+P42766+P18077+Q9Y3U8+P83881+P61927+P61513+P63173+P62891+P62945+P05388+P05386); test: Binding affinity to RPL23A in human NCI-H23 cells at 1 uM by mass spectrometry based pull down assay; format: cell-based
[5] = molecular target: Pyrroline-5-carboxylate reductase 2 (Homo sapiens) (UniProt Q96C36); test: Binding affinity to PYCR2 in human NCI-H358 cells at 1 uM by mass spectrometry based pull down assay; format: cell-based
[6] = molecular target: Actin-related protein 2 (Homo sapiens) (UniProt P61160); test: Binding affinity to ACTR2 in human NCI-H358 cells at 1 uM by mass spectrometry based pull down assay; format: cell-based
Outline: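 NCI-H23 or NCI-H358 cells were grown and lysed. Lysates were incubated overnight at 4 °C with 1 μM biotinylated covalent probe or DMSO, then pulled down on streptavidin beads. Proteins were run on polyacrylamide gels and stained with Coomassie. Bands were excised, digested and identified by mass spectrometry.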

[7] = molecular target: T1, 80S Ribosome (Homo sapiens); test: Binding affinity to RPS24 in human NCI-H358 cells at 1 uM by mass spectrometry based pull down assay; format: cell-based
[8] = molecular target: ADP-ribose glycohydrolase OARD1 (Homo sapiens) (UniProt Q9Y530); test: Binding affinity to OARD1 in human NCI-H23 cells at 1 uM by mass spectrometry based pull down assay; format: cell-based
[9] = molecular target: Tubulin beta-2A chain (Homo sapiens) (UniProt Q13885); test: Binding affinity to TUBB2A in human NCI-H358 cells at 1 uM by mass spectrometry based pull down assay; format: cell-based
[10] = molecular target: Prefoldin subunit 2 (Homo sapiens) (UniProt Q9UHV9); test: Binding affinity to PFDN2 in human NCI-H23 cells at 1 uM by mass spectrometry based pull down assay; format: cell-based
[11] = molecular target: Lactoylglutathione lyase (Homo sapiens) (UniProt Q04760); test: Binding affinity to GLO1 in human NCI-H358 cells at 1 uM by mass spectrometry based pull down assay; format: cell-based
[12] = molecular target: Actin-related protein 2/3 complex subunit 2 (Homo sapiens) (UniProt O15144); test: Binding affinity to ARPC2 in human NCI-H23 cells at 1 uM by mass spectrometry based pull down assay; format: cell-based
[13] = molecular target: Carbonyl reductase [NADPH] 1 (Homo sapiens) (UniProt P16152); test: Binding affinity to CBR1 in human NCI-H23 cells at 1 uM by mass spectrometry based pull down assay; format: cell-based
[14] = molecular target: Glutamate--cysteine ligase regulatory subunit (Homo sapiens) (UniProt P48507); test: Binding affinity to GCLM in human NCI-H358 cells at 1 uM by mass spectrometry based pull down assay; format: cell-based
[15] = molecular target: Kinesin-like protein KIF15 (Homo sapiens) (UniProt Q9NS87); test: Binding affinity to KIF15 in human NCI-H358 cells at 1 uM by mass spectrometry based pull down assay; format: cell-based
[16] = molecular target: T1, 80S Ribosome (Homo sapiens); test: Binding affinity to RPL26 in human NCI-H23 cells at 1 uM by mass spectrometry based pull down assay; format: cell-based
[17] = molecular target: Leucine-rich PPR motif-containing protein, mitochondrial (Homo sapiens) (UniProt P42704); test: Binding affinity to LRPPRC in human NCI-H358 cells at 1 uM by mass spectrometry based pull down assay; format: cell-based
[18] = molecular target: T2, Serine/threonine-protein kinase D2 (Homo sapiens) (UniProt Q9BZL6); test: Inhibition of human PRKD2 (519 to 838 residues) expressed in bacterial expression system assessed as enzyme activity at 1 uM by KINOMEScan assay relative to control; parameters: scale not given: the % may be the effect or the level left
T2 sequence (whole entry): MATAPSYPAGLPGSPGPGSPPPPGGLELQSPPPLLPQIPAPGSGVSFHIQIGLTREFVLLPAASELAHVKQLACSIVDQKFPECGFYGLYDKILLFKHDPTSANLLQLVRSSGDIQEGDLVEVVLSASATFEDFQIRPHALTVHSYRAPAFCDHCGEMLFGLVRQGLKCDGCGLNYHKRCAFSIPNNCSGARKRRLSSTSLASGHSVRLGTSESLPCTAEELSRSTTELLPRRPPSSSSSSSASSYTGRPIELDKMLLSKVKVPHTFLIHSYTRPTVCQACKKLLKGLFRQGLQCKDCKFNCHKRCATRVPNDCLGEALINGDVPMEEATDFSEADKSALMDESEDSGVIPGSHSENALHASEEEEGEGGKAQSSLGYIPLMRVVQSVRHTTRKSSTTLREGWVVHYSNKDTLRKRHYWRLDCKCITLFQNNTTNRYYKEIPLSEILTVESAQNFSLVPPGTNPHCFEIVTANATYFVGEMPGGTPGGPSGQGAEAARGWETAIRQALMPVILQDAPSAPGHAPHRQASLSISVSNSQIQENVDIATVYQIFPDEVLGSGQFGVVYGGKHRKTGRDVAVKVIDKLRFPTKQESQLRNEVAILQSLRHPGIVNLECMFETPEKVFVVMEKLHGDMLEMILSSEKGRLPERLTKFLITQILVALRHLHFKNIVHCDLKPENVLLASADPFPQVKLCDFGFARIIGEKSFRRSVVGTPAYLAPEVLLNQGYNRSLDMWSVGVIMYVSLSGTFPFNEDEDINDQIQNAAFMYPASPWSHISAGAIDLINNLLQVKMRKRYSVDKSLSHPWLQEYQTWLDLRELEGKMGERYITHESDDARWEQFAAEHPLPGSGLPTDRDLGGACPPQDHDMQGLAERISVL
Outline: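 In vitro ATP-site competition binding assay across a panel of 456 kinases, with compound tested at 1 and 10 μM.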

Kinesin-like protein KIF15 (Homo sapiens), sequence (Q9NS87 whole entry): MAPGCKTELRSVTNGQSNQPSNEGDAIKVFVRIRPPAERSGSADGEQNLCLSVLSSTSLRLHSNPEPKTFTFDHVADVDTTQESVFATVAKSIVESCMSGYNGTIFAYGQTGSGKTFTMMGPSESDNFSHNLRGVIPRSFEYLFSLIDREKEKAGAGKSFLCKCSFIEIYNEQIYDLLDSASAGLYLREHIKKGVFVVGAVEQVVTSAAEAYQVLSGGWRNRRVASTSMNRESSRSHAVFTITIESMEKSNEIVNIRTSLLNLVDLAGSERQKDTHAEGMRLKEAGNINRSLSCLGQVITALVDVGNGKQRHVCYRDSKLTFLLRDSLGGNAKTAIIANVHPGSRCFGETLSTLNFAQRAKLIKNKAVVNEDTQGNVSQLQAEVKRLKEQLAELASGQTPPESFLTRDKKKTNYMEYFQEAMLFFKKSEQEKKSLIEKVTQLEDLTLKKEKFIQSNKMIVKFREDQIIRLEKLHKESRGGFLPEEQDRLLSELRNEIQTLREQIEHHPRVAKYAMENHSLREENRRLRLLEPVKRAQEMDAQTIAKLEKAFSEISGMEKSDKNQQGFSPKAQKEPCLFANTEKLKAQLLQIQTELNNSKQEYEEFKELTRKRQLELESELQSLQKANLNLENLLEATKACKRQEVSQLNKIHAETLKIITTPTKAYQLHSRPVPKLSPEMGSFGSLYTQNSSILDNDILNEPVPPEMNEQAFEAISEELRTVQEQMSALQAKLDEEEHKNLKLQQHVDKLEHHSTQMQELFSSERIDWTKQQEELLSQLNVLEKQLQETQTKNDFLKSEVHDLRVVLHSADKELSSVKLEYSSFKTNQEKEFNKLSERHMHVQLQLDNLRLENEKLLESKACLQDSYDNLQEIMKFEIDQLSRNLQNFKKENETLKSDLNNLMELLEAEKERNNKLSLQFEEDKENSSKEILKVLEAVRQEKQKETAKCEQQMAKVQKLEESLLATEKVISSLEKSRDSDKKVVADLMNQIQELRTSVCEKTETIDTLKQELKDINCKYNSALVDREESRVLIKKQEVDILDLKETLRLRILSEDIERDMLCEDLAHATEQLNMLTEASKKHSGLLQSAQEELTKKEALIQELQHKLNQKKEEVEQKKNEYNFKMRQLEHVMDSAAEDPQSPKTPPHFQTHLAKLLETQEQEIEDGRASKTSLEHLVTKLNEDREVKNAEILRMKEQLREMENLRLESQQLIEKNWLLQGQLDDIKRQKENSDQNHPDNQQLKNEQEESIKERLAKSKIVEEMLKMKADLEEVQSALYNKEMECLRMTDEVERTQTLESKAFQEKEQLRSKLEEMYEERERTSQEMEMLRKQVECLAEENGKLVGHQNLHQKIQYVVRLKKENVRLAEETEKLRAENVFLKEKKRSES
ADP-ribose glycohydrolase OARD1 (Homo sapiens), sequence (Q9Y530 whole entry): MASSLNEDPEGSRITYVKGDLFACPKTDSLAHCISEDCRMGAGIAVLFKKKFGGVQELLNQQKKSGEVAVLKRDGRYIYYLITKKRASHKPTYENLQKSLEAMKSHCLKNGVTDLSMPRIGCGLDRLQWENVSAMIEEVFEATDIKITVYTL
V-type proton ATPase subunit B, brain isoform (Homo sapiens), sequence (P21281 whole entry, canonical isoform): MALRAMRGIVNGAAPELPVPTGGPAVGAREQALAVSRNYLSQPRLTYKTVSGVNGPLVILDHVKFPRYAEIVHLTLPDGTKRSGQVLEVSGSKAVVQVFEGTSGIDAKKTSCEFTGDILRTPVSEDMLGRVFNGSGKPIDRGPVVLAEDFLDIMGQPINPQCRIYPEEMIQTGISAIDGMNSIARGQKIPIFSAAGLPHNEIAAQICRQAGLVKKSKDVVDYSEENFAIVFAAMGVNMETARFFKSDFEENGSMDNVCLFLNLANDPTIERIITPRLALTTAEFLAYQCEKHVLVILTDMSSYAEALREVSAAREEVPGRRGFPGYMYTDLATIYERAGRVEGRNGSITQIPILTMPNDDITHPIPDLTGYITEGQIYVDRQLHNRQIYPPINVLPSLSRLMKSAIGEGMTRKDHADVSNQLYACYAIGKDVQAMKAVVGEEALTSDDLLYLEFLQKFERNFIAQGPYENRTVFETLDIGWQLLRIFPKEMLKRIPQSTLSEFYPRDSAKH
Tubulin beta-2A chain (Homo sapiens), sequence (Q13885 whole entry): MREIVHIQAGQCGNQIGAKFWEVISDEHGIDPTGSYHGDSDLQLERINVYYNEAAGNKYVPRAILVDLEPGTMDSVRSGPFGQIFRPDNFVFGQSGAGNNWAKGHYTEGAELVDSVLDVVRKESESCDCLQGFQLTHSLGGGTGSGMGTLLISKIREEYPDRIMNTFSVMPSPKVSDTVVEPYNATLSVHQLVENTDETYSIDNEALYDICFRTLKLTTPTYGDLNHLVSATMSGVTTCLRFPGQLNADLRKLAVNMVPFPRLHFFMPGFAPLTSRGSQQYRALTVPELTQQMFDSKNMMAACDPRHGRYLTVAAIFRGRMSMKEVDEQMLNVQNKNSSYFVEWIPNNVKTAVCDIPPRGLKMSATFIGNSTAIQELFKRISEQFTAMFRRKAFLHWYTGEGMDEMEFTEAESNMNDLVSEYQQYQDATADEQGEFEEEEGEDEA
Prefoldin subunit 2 (Homo sapiens), sequence (Q9UHV9 whole entry): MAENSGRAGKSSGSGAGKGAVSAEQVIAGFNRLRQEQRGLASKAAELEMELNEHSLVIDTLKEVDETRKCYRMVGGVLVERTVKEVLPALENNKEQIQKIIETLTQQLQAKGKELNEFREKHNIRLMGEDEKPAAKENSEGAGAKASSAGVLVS
T-complex protein 1 subunit epsilon (Homo sapiens), sequence (P48643 whole entry, one chain of several): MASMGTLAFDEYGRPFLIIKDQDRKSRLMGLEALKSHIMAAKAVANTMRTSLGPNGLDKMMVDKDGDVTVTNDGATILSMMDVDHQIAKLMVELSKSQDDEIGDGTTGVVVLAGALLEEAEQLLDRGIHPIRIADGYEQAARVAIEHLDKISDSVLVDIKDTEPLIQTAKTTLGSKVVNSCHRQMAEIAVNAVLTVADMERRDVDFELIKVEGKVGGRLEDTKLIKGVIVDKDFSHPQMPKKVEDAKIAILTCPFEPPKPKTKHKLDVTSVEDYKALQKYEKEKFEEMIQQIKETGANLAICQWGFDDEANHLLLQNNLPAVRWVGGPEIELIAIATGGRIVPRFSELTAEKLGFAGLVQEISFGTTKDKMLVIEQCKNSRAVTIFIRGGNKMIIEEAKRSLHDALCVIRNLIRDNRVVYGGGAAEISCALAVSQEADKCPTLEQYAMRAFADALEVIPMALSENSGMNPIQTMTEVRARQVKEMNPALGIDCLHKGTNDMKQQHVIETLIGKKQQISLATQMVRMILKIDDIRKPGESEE
Aldehyde dehydrogenase family 3 member A2 (Homo sapiens), sequence (P51648 whole entry): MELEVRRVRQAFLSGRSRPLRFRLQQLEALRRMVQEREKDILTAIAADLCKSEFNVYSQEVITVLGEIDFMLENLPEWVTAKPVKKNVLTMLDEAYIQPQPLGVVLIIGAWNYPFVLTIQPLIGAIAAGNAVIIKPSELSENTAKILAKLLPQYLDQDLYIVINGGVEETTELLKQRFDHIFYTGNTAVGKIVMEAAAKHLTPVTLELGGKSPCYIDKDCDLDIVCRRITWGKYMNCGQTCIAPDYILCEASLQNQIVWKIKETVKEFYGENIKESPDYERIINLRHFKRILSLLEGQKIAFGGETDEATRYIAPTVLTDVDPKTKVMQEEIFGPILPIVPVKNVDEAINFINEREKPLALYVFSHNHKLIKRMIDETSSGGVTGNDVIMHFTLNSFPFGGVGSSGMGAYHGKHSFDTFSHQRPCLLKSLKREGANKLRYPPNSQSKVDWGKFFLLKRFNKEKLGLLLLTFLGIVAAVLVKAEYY
Lactoylglutathione lyase (Homo sapiens), sequence (Q04760 2-184 limits assumed): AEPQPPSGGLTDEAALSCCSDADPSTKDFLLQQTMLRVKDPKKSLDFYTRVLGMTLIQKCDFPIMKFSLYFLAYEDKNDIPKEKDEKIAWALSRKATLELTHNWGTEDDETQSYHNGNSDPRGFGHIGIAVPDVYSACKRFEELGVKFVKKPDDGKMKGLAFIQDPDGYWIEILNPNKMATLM
Pyrroline-5-carboxylate reductase 2 (Homo sapiens), sequence (Q96C36 whole entry): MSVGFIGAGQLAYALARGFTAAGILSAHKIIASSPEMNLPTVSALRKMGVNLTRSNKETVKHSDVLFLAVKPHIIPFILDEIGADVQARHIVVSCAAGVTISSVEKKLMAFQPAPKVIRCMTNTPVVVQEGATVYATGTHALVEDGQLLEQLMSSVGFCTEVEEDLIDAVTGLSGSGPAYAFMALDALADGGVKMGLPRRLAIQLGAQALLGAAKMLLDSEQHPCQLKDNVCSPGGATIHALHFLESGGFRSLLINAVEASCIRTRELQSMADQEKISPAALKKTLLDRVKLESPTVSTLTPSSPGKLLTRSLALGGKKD
Glutamate--cysteine ligase regulatory subunit (Homo sapiens), sequence (P48507 whole entry): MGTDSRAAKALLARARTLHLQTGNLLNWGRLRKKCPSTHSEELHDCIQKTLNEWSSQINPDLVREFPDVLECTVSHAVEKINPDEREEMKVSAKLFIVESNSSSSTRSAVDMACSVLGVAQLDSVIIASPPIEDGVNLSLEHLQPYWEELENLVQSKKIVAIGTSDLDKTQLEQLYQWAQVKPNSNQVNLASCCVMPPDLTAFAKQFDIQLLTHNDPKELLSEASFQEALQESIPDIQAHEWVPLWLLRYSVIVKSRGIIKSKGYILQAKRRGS
Carbonyl reductase [NADPH] 1 (Homo sapiens), sequence (P16152 whole entry): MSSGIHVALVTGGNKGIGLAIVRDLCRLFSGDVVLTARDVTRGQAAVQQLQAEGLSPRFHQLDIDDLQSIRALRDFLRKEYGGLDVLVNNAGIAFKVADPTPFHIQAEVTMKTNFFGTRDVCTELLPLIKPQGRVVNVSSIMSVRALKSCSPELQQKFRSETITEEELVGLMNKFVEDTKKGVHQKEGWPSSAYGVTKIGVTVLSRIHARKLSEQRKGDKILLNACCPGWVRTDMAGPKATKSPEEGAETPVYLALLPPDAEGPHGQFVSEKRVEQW

Activity [1] | Activity [2] | Activity [3] | Activity [4] | Activity [5] | Activity [6] | Activity [7] | Activity [8] | Activity [9] | Activity [10] | Activity [11] | Activity [12] | Activity [13] | Activity [14] | Activity [15] | Activity [16] | Activity [17] | SMILES | Activity [18]
Active | Active | Active | Active | Active | Active | Active | Active | Active | Active | Active | Active | Active | Active | Active | Active | Active | C=CC(=O)Nc1ccccc1Nc1nc(Nc2ccc(N3CCN(CCOCCOCCOCCNC(=O)CCCC[C@@H]4SC[C@@H]5NC(=O)N[C@@H]54)CC3)cc2)ncc1Cl | –
– | – | – | – | – | – | – | – | – | – | – | – | – | – | – | – | – | COc1cc(O)c2c(c1)/C=C/C[C@H](O)[C@H](O)C(=O)/C=C\C[C@H](C)OC2=O | 72%
